Experimental data published in ChEMBL document CHEMBL4190407, “Identification of Morpholino Thiophenes as Novel Mycobacterium tuberculosis Inhibitors, Targeting QcrB” (J Med Chem, 2018).
≈ marks a conversion by molar mass, not a printed value. Calls of active or inactive are those of the source. The calls are words filed in the database; no cut-off is given here.

Assays:
[1] = Intrinsic clearance in CD-1 mouse liver microsomes in presence of NADPH up to 30 mins by UPLC-MS/MS analysis; assay type: ADME, microsome; conditions: 0.5 h
[2] = system: Vero; test: Cytotoxicity against African green monkey Vero cells assessed as growth inhibition measured after 2 days by CellTiter-Glo assay; assay type: cell-based; conditions: Chlorocebus sabaeus, 48 h
[3] = system: Mus musculus; test: Toxicity in C57BL/6 mouse infected with Mycobacterium tuberculosis H37Rv at 30 mg/kg, po for 8 consecutive days starting from day 1 post infection; assay type: organism-based; conditions: in vivo
[4] = system: Mycobacterium tuberculosis; test: Antimycobacterial activity against Mycobacterium tuberculosis H37Rv ATCC 25618 after 5 days; assay type: functional; conditions: H37Rv ATCC 25618, 120 h
In short: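 Growth measured in Middlebrook 7H9 with 10% OADC and 0.05% Tween 80 under aerobic conditions, covering H37Rv (ATCC 25618) and QcrB mutant strains. Growth read after 5 days at 37 °C. MIC90 is the concentration giving 90% growth inhibition, obtained by curve fitting (Levenberg–Marquardt). Mean ± SD of at least two independent experiments.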

[5] = biological target: Cytochrome bc1 complex cytochrome b subunit (Mycobacterium tuberculosis (strain ATCC 25618 / H37Rv)) (UniProt P9WP37); test: Inhibition of QcrB in Mycobacterium tuberculosis H37Rv ATCC 25618 assessed as reduction in ATP level measured up to 0.1 uM after 24 hrs by BacTiter-Glo assay
In short: (§1)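 H37Rv exposed to compounds for 24 h. Intrabacterial ATP measured by BacTiter-Glo as relative luminescence units, with growth followed by OD590. Representative of 2 independent experiments.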

[6] = biological target: Cytochrome bc1 complex cytochrome b subunit (Mycobacterium tuberculosis (strain ATCC 25618 / H37Rv)) (UniProt P9WP37); test: Inhibition of QcrB in Mycobacterium tuberculosis H37Rv ATCC 25618 assessed as reduction in ATP level measured after 24 hrs by BacTiter-Glo assay; in short: as §1
[7] = Clearance in human liver microsomes; assay type: ADME, microsome
[8] = biological target: Cytochrome P450 2D6 (Homo sapiens, UniProt P10635); test: Inhibition of CYP2D6 (unknown origin); assay type: ADME
[9] = biological target: Cytochrome P450 2C9 (Homo sapiens, UniProt P11712); test: Inhibition of CYP2C9 (unknown origin); assay type: ADME
[10] = biological target: T1, Cytochrome P450 1A2 (Homo sapiens, UniProt P05177); test: Inhibition of CYP1A2 (unknown origin); assay type: ADME
T1 sequence (P05177 whole entry): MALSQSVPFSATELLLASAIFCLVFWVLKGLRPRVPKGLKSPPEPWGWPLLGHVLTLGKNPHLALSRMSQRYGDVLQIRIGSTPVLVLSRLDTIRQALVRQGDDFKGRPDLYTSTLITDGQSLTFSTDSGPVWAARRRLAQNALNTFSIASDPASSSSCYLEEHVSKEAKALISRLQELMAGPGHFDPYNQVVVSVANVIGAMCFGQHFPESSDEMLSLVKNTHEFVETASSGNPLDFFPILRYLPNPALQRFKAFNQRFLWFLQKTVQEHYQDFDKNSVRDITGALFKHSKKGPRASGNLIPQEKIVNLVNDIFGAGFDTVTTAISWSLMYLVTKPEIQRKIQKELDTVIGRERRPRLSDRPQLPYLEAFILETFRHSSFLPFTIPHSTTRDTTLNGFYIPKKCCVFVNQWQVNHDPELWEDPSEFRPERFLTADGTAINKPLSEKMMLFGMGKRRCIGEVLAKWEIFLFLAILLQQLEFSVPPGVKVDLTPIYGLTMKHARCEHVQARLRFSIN

[11] = biological target: Cytochrome P450 2C19 (Homo sapiens, UniProt P33261); test: Inhibition of CYP2C19 (unknown origin); assay type: ADME
[12] = system: Vero; test: Cytotoxicity against African green monkey Vero cells; assay type: cell-based; conditions: chlorocebus sabaeus
[13] = system: Mus musculus; test: AUC in C57 Black mouse at 3 mg/kg, iv administered as bolus dose by UPLC-MS/MS analysis; assay type: ADME, organism-based; conditions: in vivo
[14] = system: Mus musculus; test: In vivo drug metabolism in C57 Black mouse assessed as oxidation of morpholine at 3 mg/kg, iv administered as bolus dose or 10 mg/kg, po via gavage by UPLC-MS/MS analysis; assay type: ADME, organism-based
[15] = system: Mus musculus; test: In vivo drug metabolism in C57 Black mouse assessed as de-ethylation at 3 mg/kg, iv administered as bolus dose or 10 mg/kg, po via gavage by UPLC-MS/MS analysis; assay type: ADME, organism-based
[16] = system: Mus musculus; test: Toxicity in C57BL/6 mouse infected with Mycobacterium tuberculosis H37Rv at 100 mg/kg, po for 4 consecutive days starting from day 5 post infection; assay type: organism-based; conditions: in vivo

Cytochrome bc1 complex cytochrome b subunit (Mycobacterium tuberculosis (strain ATCC 25618 / H37Rv)), sequence (P9WP37 whole entry, one chain of several): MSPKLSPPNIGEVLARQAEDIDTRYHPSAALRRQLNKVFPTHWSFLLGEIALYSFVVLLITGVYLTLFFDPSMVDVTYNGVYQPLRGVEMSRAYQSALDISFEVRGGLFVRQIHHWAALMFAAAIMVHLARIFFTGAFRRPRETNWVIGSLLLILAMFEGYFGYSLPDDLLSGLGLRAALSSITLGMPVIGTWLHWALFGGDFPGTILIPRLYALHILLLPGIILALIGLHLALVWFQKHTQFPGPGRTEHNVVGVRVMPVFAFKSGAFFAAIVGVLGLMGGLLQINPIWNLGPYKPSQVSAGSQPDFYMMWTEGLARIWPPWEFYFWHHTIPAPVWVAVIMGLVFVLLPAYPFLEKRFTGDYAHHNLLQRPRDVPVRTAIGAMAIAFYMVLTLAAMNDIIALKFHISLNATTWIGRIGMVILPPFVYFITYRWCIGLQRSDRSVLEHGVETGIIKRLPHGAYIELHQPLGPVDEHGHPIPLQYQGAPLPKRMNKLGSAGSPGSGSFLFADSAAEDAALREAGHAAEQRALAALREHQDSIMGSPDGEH
Cytochrome P450 2C9, sequence (P11712 whole entry): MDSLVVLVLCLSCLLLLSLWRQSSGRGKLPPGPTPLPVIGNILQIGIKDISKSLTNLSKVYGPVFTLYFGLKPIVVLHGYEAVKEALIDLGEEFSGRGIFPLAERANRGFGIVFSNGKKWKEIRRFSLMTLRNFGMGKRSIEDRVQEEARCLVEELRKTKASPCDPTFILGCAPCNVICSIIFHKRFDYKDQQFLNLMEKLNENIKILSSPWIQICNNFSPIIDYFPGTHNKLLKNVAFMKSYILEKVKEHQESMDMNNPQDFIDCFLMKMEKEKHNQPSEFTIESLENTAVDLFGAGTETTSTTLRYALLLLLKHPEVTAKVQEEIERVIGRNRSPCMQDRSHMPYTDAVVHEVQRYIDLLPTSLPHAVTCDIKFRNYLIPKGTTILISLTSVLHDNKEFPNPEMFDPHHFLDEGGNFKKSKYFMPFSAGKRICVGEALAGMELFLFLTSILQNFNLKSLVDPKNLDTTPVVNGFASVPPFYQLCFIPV
Cytochrome P450 2C19, sequence (P33261 whole entry): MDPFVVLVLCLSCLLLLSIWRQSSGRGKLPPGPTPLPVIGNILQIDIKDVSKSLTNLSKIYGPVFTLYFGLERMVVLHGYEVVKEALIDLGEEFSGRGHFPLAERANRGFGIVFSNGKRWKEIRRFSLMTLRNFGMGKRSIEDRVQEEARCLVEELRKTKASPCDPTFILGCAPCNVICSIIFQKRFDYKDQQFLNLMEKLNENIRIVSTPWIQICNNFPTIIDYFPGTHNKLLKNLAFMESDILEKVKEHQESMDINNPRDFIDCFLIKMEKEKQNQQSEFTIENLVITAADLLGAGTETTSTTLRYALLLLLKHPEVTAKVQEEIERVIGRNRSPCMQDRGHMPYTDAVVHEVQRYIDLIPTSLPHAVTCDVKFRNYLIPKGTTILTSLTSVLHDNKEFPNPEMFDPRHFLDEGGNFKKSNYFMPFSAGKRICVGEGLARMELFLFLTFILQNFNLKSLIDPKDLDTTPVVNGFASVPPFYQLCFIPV
Cytochrome P450 2D6, sequence (P10635 whole entry): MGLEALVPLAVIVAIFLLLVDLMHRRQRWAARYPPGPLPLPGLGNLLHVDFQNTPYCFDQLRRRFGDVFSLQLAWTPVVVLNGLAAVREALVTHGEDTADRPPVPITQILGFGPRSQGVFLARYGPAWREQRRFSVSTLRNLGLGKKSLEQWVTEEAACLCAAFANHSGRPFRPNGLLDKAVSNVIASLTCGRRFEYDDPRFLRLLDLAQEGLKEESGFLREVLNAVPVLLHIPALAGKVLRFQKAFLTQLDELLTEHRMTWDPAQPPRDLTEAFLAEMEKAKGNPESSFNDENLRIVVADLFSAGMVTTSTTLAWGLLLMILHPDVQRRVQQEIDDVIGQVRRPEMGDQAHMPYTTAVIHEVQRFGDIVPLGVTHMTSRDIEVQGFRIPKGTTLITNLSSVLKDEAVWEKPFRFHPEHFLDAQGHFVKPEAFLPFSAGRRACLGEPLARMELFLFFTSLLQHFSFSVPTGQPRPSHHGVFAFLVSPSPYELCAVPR

## NC(=O)c1sc(CN2CCOCC2)cc1OCCc1ccccc1
[1]
  intrinsic clearance: 3 mL/min/g

## NC(=O)c1sc(N2CCOCC2)cc1OCCN1CCOCC1
[1]
  intrinsic clearance: 0.9 mL/min/g

## CON(C)C(=O)c1sc(N2CCOCC2)cc1OCCc1ccccc1
[2]
  IC50: 78 µM

## COc1c(N2C[C@@H]3CCCN[C@@H]3C2)c(F)cc2c(=O)c(C(=O)O)cn(C3CC3)c12 [MOXIFLOXACIN]
[3]
  Activity: Non-Toxic

## NC(O)C1SC(N2CCOCC2)CC1OCC(F)(F)C1CCCCC1 (stereo not drawn)
[4]
  MIC90: > 20 µM
[2]
  IC50: 95 µM
[1]
  intrinsic clearance: 19 mL/min/g

## NC(=O)c1ccc(N2CCOCC2)cc1OCCc1ccccc1
[1]
  intrinsic clearance: 12 mL/min/g

## CO[C@H]1/C=C/O[C@@]2(C)Oc3c(C)c(O)c4c(O)c(c(/C=N/N5CCN(C)CC5)c(O)c4c3C2=O)NC(=O)/C(C)=C\C=C\[C@H](C)[C@H](O)[C@@H](C)[C@@H](O)[C@@H](C)[C@H](OC(C)=O)[C@@H]1C
[5]
  inhibition: Active

## NC(=O)c1sc(N2CCOCC2=O)cc1OCCc1ccccc1
[1]
  intrinsic clearance: 7 mL/min/g

## COc1ccc(CCOc2cc(N3CCOCC3)sc2C(N)=O)cc1
[4]
  MIC90: 0.6 to 0.63 µM (≈ 0.217 to 0.228 µg/mL)

## CCc1nc2ccc(Cl)cn2c1C(=O)NCc1ccc(N2CCC(c3ccc(OC(F)(F)F)cc3)CC2)cc1
[5]
  inhibition: Active

## O=C(NO)c1sc(N2CCOCC2)cc1OCCc1ccccc1
[1]
  intrinsic clearance: 6 mL/min/g

## COc1ccccc1CCOc1cc(N2CCOCC2)sc1C(N)=O
[1]
  intrinsic clearance: 26 mL/min/g

## CNC(=O)c1sc(N2CCOCC2)cc1OCCc1ccccc1
[1]
  intrinsic clearance: 36 mL/min/g
[6]
  inhibition: Dose-dependent effect

## CC1COCCN1c1cc(OCCc2ccccc2)c(C(N)=O)s1 (stereo not drawn)
[4]
  MIC90: > 20 µM
[2]
  IC50: 77 µM
[1]
  intrinsic clearance: 11 mL/min/g

## NC(=O)c1sc(N2CCOCC2)cc1OCc1ccccc1
[1]
  intrinsic clearance: 14 mL/min/g

## NC(=O)c1sc(-n2nccn2)cc1OCCc1ccccc1
[1]
  intrinsic clearance: 30 mL/min/g

## COCCN(C)c1cc(OCCc2ccccc2)c(C(N)=O)s1
[4]
  MIC90: > 20 µM
[2]
  IC50: > 100 µM
[1]
  intrinsic clearance: 28 mL/min/g

## NC(=O)c1sc(N2CCOCC2)cc1OCCc1cccc(F)c1
[1]
  intrinsic clearance: 18 mL/min/g
[6]
  inhibition: Dose-dependent effect

## COC(=O)c1sc(N2CCOCC2)cc1OCCc1ccccc1
[1]
  intrinsic clearance: 50 mL/min/g

## CCOC(=O)NC(=O)c1sc(N2CCOCC2)cc1OCCc1ccccc1
[1]
  intrinsic clearance: 1 mL/min/g

## NC(=O)c1sc(N2CCOCC2)cc1OCCc1ccccc1
[4]
  MIC90: 0.72 to 0.8 µM (≈ 0.239 to 0.266 µg/mL)
[7]
  CLH: 3.5 mL/min/g
[8]
  INH: 5 µM
[9]
  INH: 5.1 µM
[10]
  INH: < 5 µM
[11]
  INH: 5.9 µM
[12]
  Activity: > 100 µM
[13]
  AUC: 29000 ng·min/mL
[6]
  inhibition: Dose-dependent effect

## NC(=O)c1sc(N2CCOCC2)cc1CCCc1ccc(F)cc1
[4]
  MIC90: 0.9 µM (≈ 0.314 µg/mL)
[2]
  IC50: > 100 µM
[1]
  intrinsic clearance: 13 mL/min/g

## NC(=O)c1sc(N2CCOCC2)cc1OCCc1ccc(OC(F)(F)F)cc1
[4]
  MIC90: 0.2 to 0.24 µM (≈ 0.0833 to 0.0999 µg/mL)
[14]
  Drug metabolism: Metabolite_Detected
[15]
  Drug metabolism: Metabolite_Detected
[16]
  Activity: Non-Toxic
[6]
  inhibition: Dose-dependent effect

## CC1(COc2cc(N3CCOCC3)sc2C(N)=O)COC1
[13]
  AUC: 980000 ng·min/mL

## CNC(=O)c1sc(N2CC3CC2CO3)cc1OCCc1ccccc1 (stereo not drawn)
[1]
  intrinsic clearance: 13 mL/min/g

## COc1cccc(CCOc2cc(N3CCOCC3)sc2C(N)=O)c1
[1]
  intrinsic clearance: 10 mL/min/g
